Results taken from ChEMBL document CHEMBL1124472, “Renal vasodilators. The role of the 4-substituent in isoquinolin-3-ol cardiovascular agents: 4-ureido derivatives of isoquinolin-3-ol with selective renal vasodilator properties” (1989).

Legend:
Settings in all cases: route intravenous
[1] = tested on: Canis familiaris; experiment: Percent change in heart rate by 6.2 mg/kg of compound administered intravenously in dog; type: functional, Canis lupus familiaris
Method in brief: (§1)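 Adult dogs anesthetized with pentobarbital (45 mg/kg ip), instrumented for electromagnetic renal artery flow; femoral artery cannulated for blood pressure, cardiotachometer for heart rate; iv via femoral vein. Cumulative infusion at rising rates, 5 min each (0.2+1.0 mg/kg for 1.2; 0.2+1.0+5.0 mg/kg for 6.2), in 0.9% saline ± acid/base; ≥2 dogs; maximal % change from predrug over ≥30 min; RVR = MAP/RBF.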

[2] = tested on: Canis familiaris; experiment: Percent change in renal vascular resistant e by 6.2 mg/kg of compound administered intravenously in dog; type: functional, Canis lupus familiaris; method in brief: as §1
[3] = tested on: Canis familiaris; experiment: Percent change in renal blood flow by 6.2 mg/kg of compound administered intravenously in dog; type: functional, Canis lupus familiaris; method in brief: as §1
[4] = tested on: Canis familiaris; experiment: Percent change in mean arterial blood pressure by 6.2 mg/kg of compound administered intravenously in dog; type: functional, Canis lupus familiaris; method in brief: as §1
[5] = tested on: Canis familiaris; experiment: Percent change in renal vascular resistant e by 1.2 mg/kg of compound administered intravenously in dog; type: functional, Canis lupus familiaris; method in brief: as §1
[6] = tested on: Canis familiaris; experiment: (§2) Percent change in renal blood flow by 1.2 mg/kg of compound administered intravenously in dog; type: functional, Canis lupus familiaris, Kidney; method in brief: as §1
[7] = tested on: Canis familiaris; experiment: Percent change in heart rate by 1.2 mg/kg of compound administered intravenously in dog; type: functional, Canis lupus familiaris; method in brief: as §1
[8] = tested on: Canis familiaris; experiment: Percent change in mean arterial blood pressure by 1.2 mg/kg of compound administered intravenously in dog; type: functional, Canis lupus familiaris; method in brief: as §1
[9] = tested on: Canis familiaris; experiment: Percent increase in myocardial contractile force by 8.75 mg/kg of compound administered intravenously in dog; type: functional, Canis lupus familiaris, Myocardium
Method in brief: (§3)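 Adult mongrel dogs, pentobarbital 45 mg/kg ip, artificially respired; right thoracotomy, Walton Brodie strain gauge on right ventricle at 100 g baseline tension. Only dogs giving >100% contractile-force rise to dopamine (10-15 μg/kg per min × 3 min) were used. Compound in 10-15% dimethylformamide, total dose infused iv into femoral vein; % change in contractile force.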

[10] = tested on: Canis familiaris; experiment: Percent increase in myocardial contractile force by 1.88 mg/kg of compound administered intravenously in dog; type: functional, Canis lupus familiaris, Myocardium; method in brief: as §3
[11] = tested on: Canis familiaris; experiment: Percent increase in myocardial contractile force by 1.75 mg/kg of compound administered intravenously in dog; type: functional, Canis lupus familiaris, Myocardium; method in brief: as §3
[12] = tested on: Canis familiaris; experiment: as §2; type: functional, Canis lupus familiaris; method in brief: as §1
[13] = tested on: Canis familiaris; experiment: Percent increase in myocardial contractile force by 0.025 mg/kg of compound administered intravenously in dog; type: functional, Canis lupus familiaris, Myocardium; method in brief: as §3

Row | Structure (SMILES) | Change [1] | Change [2] | Change [3] | Change [4] | Change [5] | Change [6] | Change [7] | Change [8] | other results
1 | COc1cccc(NC(=O)Nc2c(O)nc(C)c3cc(OC)c(OC)cc23)c1 | -2% | -36% | 59% | -1% |  |  |  |  | 
2 | COc1cc2c(C)nc(O)c(NC(=O)Nc3ccc([N+](=O)[O-])cc3)c2cc1OC |  |  |  |  | -2% | 3% | -1% | 1% | 
3 | C=CCOC(=O)Nc1c(O)nc(C)c2cc(OC)c(OC)cc12 | -2% | -11% | 2% | -9% |  |  |  |  | 
4 | COc1cc2c(C)nc(O)c(NC(=O)NC3CCCCC3)c2cc1OC |  |  |  |  | -4% | 7% | 0% | 0% | 
5 | COc1cc2c(C)nc(O)c(NC(=O)NC(C)C)c2cc1OC |  |  |  |  | -10% | 11% | 3% | -9% | 
6 | COc1ccc(NC(=O)Nc2c(O)nc(C)c3c(OC)c(OC)c(OC)cc23)cc1 | 7% | -15% | 14% | -4% |  |  |  |  | 
7 | COc1cc2c(C)nc(O)c(NC(C)=O)c2cc1OC | 14% | -24% | 39% | 6% |  |  |  |  | Increase [9]: 47%
8 | COc1cc2c(C)nc(O)c(NC(=O)C(C)C)c2cc1OC | -1% | -4% | -5% | -2% |  |  |  |  | 
9 | CCCCNC(=O)Nc1c(O)nc(C)c2cc(O)c(O)cc12 |  |  |  |  | 2% | -2% | 2% | -1% | 
10 | CCCCNC(=O)Nc1c(O)nc(C)c2cc(OC)c(OC)cc12 | -2% | -52% | 117% | 4% | -27% | 36% | 6% | -3% | 
11 | CCCCOC(=O)Nc1c(O)nc(C)c2cc(OC)c(OC)cc12 | -6% | 29% | -23% | -3% |  |  |  |  | 
12 | C=CCNC(=O)Nc1c(O)nc(C)c2cc(OCC)c(OC)cc12 |  |  |  |  | -22% | 28% | 29% | -2% | 
13 | COc1cccc(NC(=O)Nc2c(O)nc(C)c3cc(OC)ccc23)c1 |  |  |  |  | -4% | 17% | 5% | 2% | 
14 | CCOc1cc2c(C)nc(O)c(NC(=O)Nc3ccc(OC)cc3)c2cc1OC | 10% | 15% | -8% | 6% |  |  |  |  | 
15 | CCOC(=O)c1ccc(NC(=O)Nc2c(O)nc(C)c3cc(OC)c(OC)cc23)cc1 |  |  |  |  | -4% | 2% | -1% | -2% | 
16 | CNC(=O)Nc1c(O)nc(C)c2cc(OC)c(OC)cc12 |  |  |  |  | -5% | 4% | 3% | 4% | 
17 | COc1cc2c(C)nc(O)c(N)c2cc1OC | 4% | -13% |  | 6% |  | 23% |  |  | Increase [10]: 114%

Row | Structure (SMILES) | Change [1] | Change [2] | Change [3] | Change [4] | Change [5] | Change [6] | Change [7] | Change [8] | other results
18 | COc1cc2c(C)nc(O)c(NC(=O)NC(C)(C)C)c2cc1OC | -4% | -8% | 10% | 1% |  |  |  |  | 
19 | COc1ccc(NC(=O)Nc2c(O)nc(C)c3cc(OC)c(OC)cc23)cc1 | 2% | -32% | 68% | 12% |  |  |  |  | 
20 | CCCCC(=O)Nc1c(O)nc(C)c2cc(OC)c(OC)cc12 | 6% | 13% | -9% | 3% |  |  |  |  | 
21 | COc1cc2cnc(O)c(NC(C)=O)c2cc1OC | -8% | -12% | 30% | 14% |  |  |  |  | 
22 | COc1cc2c(C)nc(O)c(NC(=O)Nc3ccc(C(F)(F)F)cc3)c2cc1OC | 10% | -29% | 49% | 4% |  |  |  |  | 
23 | CCNC(=O)Nc1c(O)nc(C)c2cc(OC)c(OC)cc12 |  |  |  |  | -22% | 28% | 0% | 0% | 
24 | C=CCNC(=O)Nc1c(O)nc(C)c2cc(OC)c(OC)cc12 |  |  |  |  | -44% | 97% | -3% | 8% | 
25 | COc1cc2c(C)nc(O)c(NC(=O)Nc3ccccc3)c2cc1OC |  |  |  |  | 35% | -23% | -13% | 0% | 
26 | COc1cc2cc(O)nc(C)c2cc1OC |  |  |  |  |  |  |  |  | Increase [11]: 100%
27 | CCCCNC(=O)Nc1c(O)nc(C)c2cc(OC)ccc12 |  |  |  |  | 16% | -12% | -6% | 3% | 
28 | COc1cc2c(C)nc(O)c(NC(=O)Nc3ccc(C(=O)O)cc3)c2cc1OC |  |  |  |  | -28% | 40% | -12% | -1% | 
29 | CCCCCC(=O)Nc1c(O)nc(C)c2cc(OC)c(OC)cc12 | -9% | 40% | -27% | 0% |  |  |  |  | 
30 | CCCNC(=O)Nc1c(O)nc(C)c2cc(OC)c(OC)cc12 |  |  |  |  | 0% | 5% | -7% | 1% | 
31 | COc1cccc(NC(=O)Nc2c(O)nc(C)c3c(OC)c(OC)ccc23)c1 |  |  |  |  | -16% |  | -2% | -3% | Change [12]: 17%
32 | COc1cc2c(C)nc(O)c(NC(=O)Nc3cccc(C(F)(F)F)c3)c2cc1OC | -10% | -16% | 23% | 2% |  |  |  |  | 
33 | CCc1c(O)nc(C)c2cc(OC)c(OC)cc12 |  |  |  |  |  |  |  |  | Increase [13]: 143%
